{"data": "Measured values collected from several papers", "BRAF": "Serine/threonine-protein kinase B-raf (BRAF, Homo sapiens, UniProt P15056)", "BRAF V600E": "Serine/threonine-protein kinase B-raf (BRAF, Homo sapiens, UniProt P15056, V600E)", "note": "Lines come from different studies, so protocols differ."}
{"SMILES": "Cn1nc(C(=O)NCc2ccc(C(=O)O)cc2)cc1-c1ccc2[nH]ccc2c1", "target": "BRAF", "observed": "cell-free assay", "technique": "competition with immobilised ligand", "concentration": "0.1 µM", "endpoint": "remaining binding", "result": "74%"}
{"SMILES": "CC(C)(O)[C@H]1CC[C@H](Nc2ccc3ncc(-c4cccc(C(F)(F)F)c4)n3n2)CC1", "target": "BRAF", "observed": "enzyme activity", "action": "inhibitor", "concentration": "1 µM", "endpoint": "remaining activity", "result": "93.8%"}
{"SMILES": "O=C(Nc1cccnn1)N1CCC(=Cc2cccc(Oc3ccc(C(F)(F)F)cn3)c2)CC1", "target": "BRAF V600E", "observed": "cell-free assay", "technique": "competition with immobilised ligand", "concentration": "1 µM", "endpoint": "remaining binding", "result": "100%"}
{"SMILES": "COc1cc(Cl)c(C(=O)N[C@@H](CN[C@H]2CC[C@@H](N)CC2)Cc2ccc(C#N)cc2)cc1-c1ccc(CN[C@H](C)c2ccc(C)cc2)o1", "target": "BRAF", "observed": "enzyme activity", "action": "inhibitor", "concentration": "1 µM", "endpoint": "remaining activity", "result": "97%"}
{"SMILES": "O=C(NS(=O)(=O)c1ccc(NCC2CCOCC2)c([N+](=O)[O-])c1)c1ccc(N2CCN(Cc3ccc(C(F)(F)F)cc3-c3ccc(Cl)cc3)CC2)cc1Oc1cnc2[nH]ccc2c1", "target": "BRAF V600E", "observed": "cell-free assay", "technique": "competition with immobilised ligand", "concentration": "1 µM", "endpoint": "remaining binding", "result": "83%"}
{"SMILES": "Cc1ccc(C(CS(=O)(=O)c2ccccc2)=NNc2nc(C)c(N=Nc3ccccc3)s2)cc1", "target": "BRAF V600E", "observed": "enzyme activity", "action": "inhibitor", "technique": "ATP luminescence", "concentration": "1 µM", "endpoint": "inhibition", "result": "63%"}
{"SMILES": "O=C(Nc1cnn(-c2csc(C(=O)NC3COC3)c2)c1)Nc1ccccc1Cl", "target": "BRAF", "observed": "enzyme activity", "action": "inhibitor", "concentration": "5 µM", "endpoint": "remaining activity", "result": "93.3%"}
{"SMILES": "C[S+]([O-])c1ccc(-c2nc(-c3ccncc3)c(-c3ccc(F)cc3)[nH]2)cc1 (centres unmarked)", "target": "BRAF", "observed": "cell-free assay", "concentration": "0.5 µM", "endpoint": "remaining signal", "result": "78.8%"}
{"SMILES": "O=C1NC(c2ccccn2)Sc2ccccc21 (centres unmarked)", "target": "BRAF V600E", "observed": "cell-free assay", "technique": "competition with immobilised ligand", "concentration": "1 µM", "endpoint": "remaining binding", "result": "94%"}
{"SMILES": "Cc1ccc(C(=O)Nc2ccc(CN3CCN(C)CC3)c(C(F)(F)F)c2)cc1C#Cc1cnc2cccnn12", "target": "BRAF", "observed": "cell-free assay", "concentration": "23.5 nM", "endpoint": "remaining signal", "result": "15%"}
{"SMILES": "Cc1nc(C2CCN(C(=O)c3ccc(OC(F)(F)F)cc3N)CC2)c2ncc(N3CCN(C)CC3)cc2n1", "target": "BRAF", "observed": "cell-free assay", "technique": "competition with immobilised ligand", "concentration": "1 µM", "endpoint": "remaining binding", "result": "100%"}
{"SMILES": "Cc1cc(NC(=O)c2cccc3cc(-c4cccc5[nH]nc(N)c45)ccc23)ccc1F", "target": "BRAF V600E", "observed": "enzyme activity", "action": "inhibitor", "concentration": "0.1 µM", "endpoint": "activity vs control", "result": "100%"}
{"SMILES": "CC(C)(C)c1nc2c(s1)c1nc(N)ncc1c1ccc(NS(=O)(=O)c3c(F)cccc3F)c(F)c12", "target": "BRAF", "observed": "enzyme activity", "action": "inhibitor", "technique": "radiometric", "concentration": "1 µM", "endpoint": "remaining activity", "result": "27%"}
{"SMILES": "Cc1cnn2ncc(-c3ccnc(N(C)C)n3)c2c1", "target": "BRAF V600E", "observed": "binding", "concentration": "1 µM", "endpoint": "remaining binding", "result": "91%"}
{"SMILES": "Nc1ncnc2occ(-c3ccc(NC(=O)Nc4cc(C(F)(F)F)ccc4F)cc3)c12", "target": "BRAF V600E", "observed": "cell-free assay", "concentration": "20 µM", "endpoint": "remaining signal", "result": "0.05%"}
{"SMILES": "NC(=S)NN=C(CS(=O)(=O)c1ccccc1)c1ccc(F)cc1", "target": "BRAF V600E", "observed": "enzyme activity", "action": "inhibitor", "technique": "ATP luminescence", "concentration": "1 µM", "endpoint": "inhibition", "result": "76%"}
{"SMILES": "Cc1ccc(C(=O)NCc2ccsc2)cc1C#Cc1cn(C(C)C)c2ncnc(N)c12", "target": "BRAF V600E", "observed": "enzyme activity", "action": "inhibitor", "concentration": "1 µM", "endpoint": "activity vs control", "result": "9%"}
{"SMILES": "Cc1ccc(NC(=O)c2ccc(CN3CCN(C)CC3)cc2)cc1Nc1nc(-c2cccnc2)cs1", "target": "BRAF", "observed": "cell-free assay", "concentration": "0.5 µM", "endpoint": "remaining signal", "result": "92.3%"}
{"SMILES": "COc1cc2nccc(Oc3ccc(NC(=O)Nc4ccc(F)cc4F)c(F)c3)c2cc1OC", "target": "BRAF", "observed": "thermal stability", "technique": "DSF", "concentration": "10 µM", "endpoint": "ΔTm", "result": "> 10 °C"}
{"SMILES": "Cc1c(NC(=O)c2cc(C(N)=O)nc3cc(F)ccc23)c(C(F)(F)F)nn1Cc1ccc(C(C)(C)C)cc1", "target": "BRAF V600E", "observed": "cell-free assay", "technique": "competition with immobilised ligand", "concentration": "1 µM", "endpoint": "remaining binding", "result": "98%"}
{"SMILES": "Cc1ccc(C(CS(=O)(=O)c2ccccc2)=NNC2=NC(=O)C(=NNc3ccc([N+](=O)[O-])cc3)S2)cc1", "target": "BRAF V600E", "observed": "enzyme activity", "action": "inhibitor", "technique": "ATP luminescence", "concentration": "10 nM", "endpoint": "inhibition", "result": "31%"}
{"SMILES": "CC(C)(C)c1nc(-c2cccc(NS(=O)(=O)c3c(F)cccc3F)c2F)c(-c2ccnc(N)n2)s1", "target": "BRAF V600E", "observed": "enzyme activity", "action": "inhibitor", "technique": "radiometric", "concentration": "1 µM", "endpoint": "activity vs control", "result": "1%"}
{"SMILES": "Cc1ccc(C(CS(=O)(=O)c2ccccc2)=NNc2nc(-c3ccc(OCCCCOc4ccc(-c5csc(NN=C(CS(=O)(=O)c6ccccc6)c6ccc(C)cc6)n5)cc4)cc3)cs2)cc1", "target": "BRAF V600E", "observed": "enzyme activity", "action": "inhibitor", "technique": "ATP luminescence", "concentration": "10 nM", "endpoint": "inhibition", "result": "32%"}
{"SMILES": "CCOCCn1cc(C(=O)Nc2ccc(-n3nc(-c4cccnc4)cc3C(F)(F)F)cn2)ccc1=O", "target": "BRAF V600E", "observed": "cell-free assay", "technique": "competition with immobilised ligand", "concentration": "1 µM", "endpoint": "remaining binding", "result": "97%"}
{"SMILES": "N[C@@H]1CCN(c2nccc(-c3cnn4ncccc34)n2)C1", "target": "BRAF", "observed": "binding", "concentration": "1 µM", "endpoint": "remaining binding", "result": "100%"}
{"SMILES": "Cc1ccc(C(CS(=O)(=O)c2ccccc2)=NNC2=NC(=O)C(=NNc3ccc(Cl)cc3)S2)cc1", "target": "BRAF V600E", "observed": "enzyme activity", "action": "inhibitor", "technique": "ATP luminescence", "concentration": "10 µM", "endpoint": "inhibition", "result": "83%"}
{"SMILES": "C[C@H](c1ccc(F)cc1)N(Cc1cccc(C(=O)O)c1)C(=O)c1cnc2ccccc2c1", "target": "BRAF V600E", "observed": "cell-free assay", "technique": "competition with immobilised ligand", "concentration": "1 µM", "endpoint": "remaining binding", "result": "100%"}
{"SMILES": "COc1ccc(-c2csc(NN=C(CS(=O)(=O)c3ccccc3)c3ccc(F)cc3)n2)cc1", "target": "BRAF V600E", "observed": "enzyme activity", "action": "inhibitor", "technique": "ATP luminescence", "concentration": "1 µM", "endpoint": "inhibition", "result": "72%"}
{"SMILES": "N#CCCc1ccc2c(c1)-c1[nH]c3ccc([N+](=O)[O-])cc3c1CC(=O)N2", "target": "BRAF", "observed": "cell-free assay", "concentration": "0.5 µM", "endpoint": "remaining signal", "result": "99.3%"}
